This is an account of results in ChEMBL document CHEMBL1144676, “Synthesis and structure-activity relationships of a series of benzazepine derivatives as 5-HT2C receptor agonists” (Bioorg Med Chem, 2008).

The structures appear in SMILES notation.

For test [1], the system named is Rattus norvegicus. The test is described as follows: Effect on penile erection in po dosed rat. As to conditions: read-out: MED. The class given is functional. An outline of the steps:
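Rats given compound orally and placed singly in clear cages; penile erections counted over 30 min post-dose, with testing between 13:00 and 19:00. Erection scored as pelvic thrusts, rising onto hind limbs, engorged penis and licking. MED taken as the lowest dose differing from vehicle at p < 0.05.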

For the next test, the species on record is Homo sapiens. Kind of test: Selectivity for human 5HT2C receptor over human 5HT2B receptor.
The target of test [2] is T1, 5-hydroxytryptamine receptor 2C (Homo sapiens) (UniProt P28335).
T1 sequence (whole entry): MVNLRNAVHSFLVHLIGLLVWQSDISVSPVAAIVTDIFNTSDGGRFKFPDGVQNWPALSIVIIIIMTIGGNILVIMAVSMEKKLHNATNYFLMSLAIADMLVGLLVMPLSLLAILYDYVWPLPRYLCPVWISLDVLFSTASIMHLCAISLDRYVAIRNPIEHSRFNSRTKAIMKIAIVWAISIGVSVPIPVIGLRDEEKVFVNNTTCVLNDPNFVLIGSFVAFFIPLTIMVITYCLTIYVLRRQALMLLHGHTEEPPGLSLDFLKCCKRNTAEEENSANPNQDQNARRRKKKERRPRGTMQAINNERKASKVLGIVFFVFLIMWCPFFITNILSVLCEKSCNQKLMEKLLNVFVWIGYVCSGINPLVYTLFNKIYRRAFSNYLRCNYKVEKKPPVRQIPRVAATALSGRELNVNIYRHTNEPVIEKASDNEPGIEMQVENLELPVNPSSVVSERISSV
Kind of test: Intrinsic activity at human 5HT2C receptor expressed in CHO cells assessed as myo-[3H]inositol turnover relative to 5-hydroxytryptamine. The class given is functional, cell-based. An outline of the steps:
(§1)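 Receptor-expressing CHO cells cultured 1 day, then labelled 24 h with myo-[3H]inositol (3 µCi/mL). Cells washed, held in PBS 20 min, then PBS-LiCl 20 min, then exposed 20 min to compound in PBS-LiCl. Stopped with PCA; [3H]inositol phosphates isolated on AG1-X8 anion-exchange columns and counted. Emax expressed relative to 10 µM 5-HT (100%), derived by non-linear fitting.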

In test [3] the target is Serotonin 2 receptors; 5-HT2a & 5-HT2c (Homo sapiens) (UniProt P28223+P28335). Kind of test: Selectivity for human 5HT2C receptor over human 5HT2A receptor.
Sequence of Serotonin 2 receptors; 5-HT2a & 5-HT2c (Homo sapiens) (P28223 whole entry, looked up, one chain of several): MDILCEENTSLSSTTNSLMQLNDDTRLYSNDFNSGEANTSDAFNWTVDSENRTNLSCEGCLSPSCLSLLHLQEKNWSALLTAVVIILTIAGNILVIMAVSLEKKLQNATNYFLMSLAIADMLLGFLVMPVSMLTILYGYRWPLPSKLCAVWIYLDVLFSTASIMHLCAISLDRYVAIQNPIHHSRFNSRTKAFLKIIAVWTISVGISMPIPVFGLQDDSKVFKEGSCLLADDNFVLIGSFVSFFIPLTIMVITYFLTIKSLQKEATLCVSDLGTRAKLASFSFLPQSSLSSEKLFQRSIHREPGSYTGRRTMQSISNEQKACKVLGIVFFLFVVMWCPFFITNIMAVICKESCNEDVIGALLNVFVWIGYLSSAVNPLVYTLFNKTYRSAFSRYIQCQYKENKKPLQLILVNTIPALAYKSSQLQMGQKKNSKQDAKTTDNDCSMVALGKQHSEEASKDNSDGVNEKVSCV
Test [4] has as its target T2, 5-hydroxytryptamine receptor 2C (Homo sapiens, UniProt P28335).
T2 sequence (P28335 whole entry): T1 sequence (whole entry)
The test is described as follows: Displacement of [3H]5-HT from human 5HT2C receptor expressed in CHO cells. The class given is cell-based. The method in brief:
(§2)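 Radioligand displacement of [3H]5-HT using membranes from CHO cells (5-HT2C, 5-HT2A) or HEK293-EBNA cells (5-HT2B). Medium: 50 mM Tris-HCl pH 7.4, 4 mM CaCl2, pargyline, 0.1 mg/mL ascorbic acid. Incubated 37 C for 30 min, then vacuum-filtered on PEI-treated GF/B filters and counted by scintillation. Non-specific binding defined with 10 µM 5-HT. Ki obtained by Cheng-Prusoff.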
Background: In a radioligand displacement assay an active substance lowers the binding of a labelled ligand.

In test [5] the target is T3, 5-hydroxytryptamine receptor 2A (Homo sapiens, UniProt P28223). Kind of test: Intrinsic activity at human 5HT2A receptor expressed in CHO cells assessed as myo-[3H]inositol turnover relative to 5-hydroxytryptamine. The class given is functional, cell-based. The method in brief:
as §1

Test [6] concerns the target T3, 5-hydroxytryptamine receptor 2A. Kind of test: Displacement of [3H]5-HT from human 5HT2A receptor expressed in CHO cells. The class given is cell-based. An outline of the steps:
as §2

In test [7] the target is 5-hydroxytryptamine receptor 2B (Homo sapiens, UniProt P41595). The test is described as follows: Displacement of [3H]5-HT from human 5HT2B receptor expressed in HEK293-EBNA cells. The class given is cell-based. An outline of the steps: as §2
Sequence of 5-hydroxytryptamine receptor 2B (P41595 whole entry): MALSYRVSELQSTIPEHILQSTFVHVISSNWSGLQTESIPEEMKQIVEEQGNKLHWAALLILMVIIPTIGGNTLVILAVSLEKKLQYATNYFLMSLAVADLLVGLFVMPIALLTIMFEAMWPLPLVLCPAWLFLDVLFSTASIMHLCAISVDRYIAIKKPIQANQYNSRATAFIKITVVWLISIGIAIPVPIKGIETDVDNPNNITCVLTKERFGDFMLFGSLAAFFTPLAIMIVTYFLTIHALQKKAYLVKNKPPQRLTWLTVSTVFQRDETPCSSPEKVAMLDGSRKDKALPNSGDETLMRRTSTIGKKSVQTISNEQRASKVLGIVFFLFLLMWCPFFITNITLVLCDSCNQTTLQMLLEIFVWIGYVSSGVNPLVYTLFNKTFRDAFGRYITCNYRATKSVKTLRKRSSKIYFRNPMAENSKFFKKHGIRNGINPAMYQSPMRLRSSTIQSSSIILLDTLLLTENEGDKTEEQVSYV
Test [8] concerns Rattus norvegicus. The test is described as follows: Cardiovascular effect in po dosed rat assessed as increase in mean arterial blood pressure. The class given is functional, organism-based. The conditions noted are these: Artery. An outline of the steps:
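Carotid artery catheterised under pentobarbital (60 mg/kg ip). After at least 2 days of recovery, conscious rats stabilised ≥30 min in cages and then dosed orally at 3–30 mg/kg. Mean arterial blood pressure recorded via the catheter. A 5-HT2A antagonist, MDL100907, was also used.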

T3 sequence (P28223 whole entry): as the sequence (P28223 whole entry, looked up, one chain of several) above

By Emax is commonly meant the maximal effect, on the per cent scale that the assay sets. By Ki is commonly meant the dissociation constant of the complex between target and ligand, obtained from inhibition or displacement. High values mean weaker binding, low ones tighter binding. With `Clc1ccc2c(c1Cl)CCNCC2`, the minimal effective dose in the test on Rattus norvegicus [1] worked out at 0.3 mg/kg. For the same molecule, the Ratio Ki (in the test filed under Homo sapiens; in test [3]) was 11 in each case. In addition, the Emax in [2] stood at 87%; in test [5], 27%. In addition, the Ki in test [4] came out at 8.8 nM; in test [6], 93 nM; in test [7] it was 100 nM.
In the case of `CN1CCc2ccc([N+](=O)[O-])c(Cl)c2CC1`, the Ratio Ki stood at 5 in the test listed under Homo sapiens and 6 in [3]. Further, the results for the Emax in [2] and in test [5] were 85% and 7%, respectively. Moreover, the Ki came to 66 nM in [4], 400 nM in test [6] and 1000 nM in test [7].
In the case of `Fc1ccc2c(c1Cl)CCNCC2`, the Ratio Ki in the test filed under Homo sapiens is 10; in [3], 3. Moreover, the figures for the Emax in test [2] and in test [5] were 80% and 26%, respectively. For the same molecule, the Ki is 43 nM in test [4], 130 nM in test [6] and 410 nM in [7].
Regarding `N#Cc1ccc2c(c1Cl)CCNCC2`, the Ratio Ki in the test filed under Homo sapiens stood at 13; in test [3], 6. Moreover, the Emax in test [2] is 81%; in test [5] it was 23%. Moreover, the Ki in test [4] is 5.1 nM; in [6], 30 nM; in test [7], 65 nM.
In the case of `O=[N+]([O-])c1ccc2c(c1Cl)CCNCC2`, the Ratio Ki in the test listed under Homo sapiens turned out to be 21; in test [3], 4. The Emax was determined as 86% in [2] and 38% in test [5]. Also, the Ki in [4] was 14 nM; in [6] it was 51 nM; in [7], 300 nM.
As to `COc1ccc2c(c1Cl)CCNCC2`, the Ratio Ki is 4 in the test listed under Homo sapiens and 3 in test [3]. The maximal response (Emax) turned out to be 88% in [2] and 56% in test [5]. Further, the Ki was found to be 20 nM in [4], 62 nM in test [6] and 84 nM in test [7].
In the case of `CNc1ccc2c(c1Cl)CCNCC2`, the Ratio Ki in the test filed under Homo sapiens was 5; in test [3], 2. In addition, the results for the maximal response (Emax) in test [2] and in test [5] were 81% and 90%, respectively. Also, the Ki in test [4] was 46 nM; in [6], 90 nM; in test [7], 210 nM.
As to `Clc1c(Br)ccc2c1CCNCC2`, the Ratio Ki in the test filed under Homo sapiens was found to be 10; in test [3], 4. The Emax in [2] came out at 71%; in test [5] it was 32%. Besides, the Ki in test [4] is 2.4 nM; in test [6], 10 nM; in [7] it was 25 nM.
For the molecule `c1cc2c3c(ccc2o1)CCNCC3`, the Ratio Ki in the test listed under Homo sapiens turned out to be 5; in [3] it was 2. The Emax in test [2] came to 82%; in test [5], 47%. Besides, the results for the Ki in test [4], in test [6] and in test [7] were 20 nM, 46 nM and 90 nM, respectively.
On to `CCc1cc2c(ccc3cnn(C[C@H](C)N)c32)o1`, for which, in the test on Rattus norvegicus [1], the minimal effective dose was 0.3 mg/kg. Moreover, the results for the Ratio Ki (in the test listed under Homo sapiens; in [3]) were 2.8 and 15, respectively. Moreover, the Activity result in the test on Rattus norvegicus [8] was “Dose-dependent effect”. This molecule gave a Ki in test [7] of 2.5 nM.
Take `c1cc2ccc3c(c2o1)CCNCC3`: the Ratio Ki came out at 1 in the test listed under Homo sapiens and 4 in test [3]. Moreover, the Emax in [2] was found to be 57%; in test [5], 40%. The inhibition constant Ki came to 23 nM in [4], 99 nM in test [6] and 34 nM in test [7].
